# Reference: ChEMBL document CHEMBL1122208, “Inhibitors of hepatic mixed-function oxidases. 4. Effects of benzimidazole and related compounds on aryl hydrocarbon hydroxylase activity from phenobarbitone and 3-methylcholanthrene induced rats” (J Med Chem, 1982)
# Counter-ions that a name gives are not always drawn.
# Experiments:
# Cytochrome P450 2B1 [1] = target: T1, Cytochrome P450 2B1 (Rattus norvegicus, UniProt P00176); experiment: Inhibition of Aminopyrine N-demethylase in Phenobarbitone-treated rats; details: read-out: I50
# T1 sequence (P00176 whole entry): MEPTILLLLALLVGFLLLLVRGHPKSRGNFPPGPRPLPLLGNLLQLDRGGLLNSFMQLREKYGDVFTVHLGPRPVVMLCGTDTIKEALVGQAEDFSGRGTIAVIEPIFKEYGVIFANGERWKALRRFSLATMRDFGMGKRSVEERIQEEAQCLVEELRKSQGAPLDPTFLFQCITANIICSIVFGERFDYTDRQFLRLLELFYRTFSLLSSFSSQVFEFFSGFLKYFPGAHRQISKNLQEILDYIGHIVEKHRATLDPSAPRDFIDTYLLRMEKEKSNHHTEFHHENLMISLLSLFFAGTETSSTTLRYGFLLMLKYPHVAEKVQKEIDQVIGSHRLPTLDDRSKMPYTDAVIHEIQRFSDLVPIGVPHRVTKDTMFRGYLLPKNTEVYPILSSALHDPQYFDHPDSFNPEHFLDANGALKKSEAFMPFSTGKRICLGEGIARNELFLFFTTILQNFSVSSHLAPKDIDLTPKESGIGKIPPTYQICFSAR
# Method in brief: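 Hepatic microsomes from immature male Wistar rats dosed with PB 80 (mg/kg)/day ip for 3 days and starved 24 h. Prepared in 0.1 M potassium phosphate pH 7.4. Aminopyrine N-demethylation followed by formaldehyde formation. Results expressed as molar I50.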
# [2] = target: T2, aryl hydrocarbon hydroxylase (cytochrome P450 1A1) (Rattus norvegicus, UniProt P00185); experiment: Inhibition of Aryl hydrocarbon hydroxylase in phenobarbitone-treated rats; details: read-out: I50
# T2 sequence (P00185 whole entry): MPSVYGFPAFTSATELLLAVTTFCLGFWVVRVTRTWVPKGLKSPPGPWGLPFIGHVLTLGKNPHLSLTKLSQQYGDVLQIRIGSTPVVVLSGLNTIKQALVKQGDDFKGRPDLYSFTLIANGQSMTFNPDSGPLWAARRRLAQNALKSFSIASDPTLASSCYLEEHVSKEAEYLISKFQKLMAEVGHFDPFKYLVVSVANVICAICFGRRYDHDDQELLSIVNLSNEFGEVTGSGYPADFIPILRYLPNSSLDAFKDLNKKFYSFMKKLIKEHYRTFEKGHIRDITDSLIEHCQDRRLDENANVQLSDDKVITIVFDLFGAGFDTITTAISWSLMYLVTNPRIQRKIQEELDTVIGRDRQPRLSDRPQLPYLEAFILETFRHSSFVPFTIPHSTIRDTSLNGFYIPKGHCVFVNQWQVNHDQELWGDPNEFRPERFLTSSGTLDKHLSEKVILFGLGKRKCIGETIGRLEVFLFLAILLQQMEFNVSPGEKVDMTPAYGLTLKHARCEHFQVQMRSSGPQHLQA
# Method in brief: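 Microsomes from immature male Wistar rats (100-150 g) given PB 80 (mg/kg)/day ip for 3 days, starved 24 h. Incubation: BP 285 nmol, MgCl2 3.0 μmol, NADPH 0.50 μmol, protein 1.2 mg, 0.1 M K phosphate pH 7.4, 3.0 mL. Run 10 min at 37 °C. Phenol fluorescence read at ex 396/em 522 nm. I50 by linear regression over five to eight inhibitor concentrations, mean of duplicates.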
# [3] = Partition coefficient (logP); assay type: physicochemical; details: octanol/water
# [4] = target: T2, aryl hydrocarbon hydroxylase (cytochrome P450 1A1); experiment: Effect on Aryl hydrocarbon hydroxylase activity in 3-methylcolanthrene-induced rat liver microsomes at 5.0x10E-5M; assay type: ADME, Microsome; details: 3-methylcholanthrene-induced rat liver microsomes, read-out: Control
# Method in brief: (§1)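 Liver microsomes from immature male Wistar rats (100-150 g) given one 3-MC dose (25 mg/kg in corn oil, ip) 3 days before sacrifice, starved 24 h. Incubation: BP 357 nmol, MgCl2 3.0 μmol, NADPH 0.50 μmol, protein 1.2 mg, 0.1 M K phosphate pH 7.4, 3.0 mL final volume. Run 6 min at 37 °C. Fluorescent phenols read at ex 396/em 522 nm. Activity given as % of solvent control, mean of three determinations, at roughly maximum solubility.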
# [5] = target: T3, cytochrome P450 (cytochrome P450 1A1) (Rattus norvegicus, UniProt P00185); experiment: Interaction (Ks) with cytochrome P450 in 3-methylcholanthrene-induced rat hepatic microsomes; assay type: ADME, Liver; details: read-out: Ks
# T3 sequence (P00185 whole entry): T2 sequence (P00185 whole entry)
# Method in brief: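 Optical difference spectra recorded with microsomes from 3-MC-treated rats (25 mg/kg in corn oil, ip, 3 days) at 1 mg/mL protein. Ks taken from the abscissal intercept of double-reciprocal plots of ΔOD (peak-trough) against five to eight compound concentrations, determined in duplicate.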
# Cytochrome P450 2B1 [6] = target: T1, Cytochrome P450 2B1; experiment: Interaction (Ks) with cytochrome P450 in phenobarbitone-induced rat hepatic microsomes; assay type: ADME, Liver; details: read-out: Ks
# Method in brief: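 Difference spectra recorded with microsomes from PB-treated rats (80 (mg/kg)/day ip, 3 days) at 1 mg/mL microsomal protein. Ks obtained in duplicate from double-reciprocal plots of ΔOD (peak-trough) versus five to eight ligand concentrations, using the abscissal intercept.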
# [7] = target: T3, cytochrome P450 (cytochrome P450 1A1); experiment: Interaction with cytochrome P450 in 3-methylcholanthrene-induced rat hepatic microsomes; assay type: ADME, Liver; details: read-out: Ks
# Method in brief: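 Hepatic microsomes from immature male Wistar rats given 3-MC (25 mg/kg in corn oil, ip, single dose) 3 days before sacrifice, starved 24 h. Optical difference spectra recorded at 1 mg/mL microsomal protein. Ks taken from abscissal intercept of double-reciprocal plot of ΔOD (peak-trough) vs concentration, five to eight concentrations, in duplicate.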
# [8] = target: T2, aryl hydrocarbon hydroxylase (cytochrome P450 1A1); experiment: Effect on Aryl hydrocarbon hydroxylase activity in 3-methylcolanthrene-induced rat liver microsomes at 2.3x10E-4M; assay type: ADME, Microsome; details: 3-methylcholanthrene-induced rat liver microsomes, read-out: Control; method in brief: as §1
# Cytochrome P450 2B1 [9] = target: T1, Cytochrome P450 2B1; experiment: Interaction with cytochrome P450 in Phenobarbitone-induced rat hepatic microsomes; assay type: ADME, Liver; details: read-out: Ks
# Method in brief: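 Microsomes came from immature male Wistar rats dosed with phenobarbitone, 80 (mg/kg)/day ip for 3 days, and starved 24 h before sacrifice. Difference spectra recorded at 1 mg/mL microsomal protein. Ks obtained in duplicate from abscissal intercept of a double-reciprocal plot of ΔOD (peak-trough) against compound concentration, using five to eight concentrations.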
# [10] = target: T2, aryl hydrocarbon hydroxylase (cytochrome P450 1A1); experiment: Effect on Aryl hydrocarbon hydroxylase activity in 3-methylcolanthrene-induced rat liver microsomes at 3.6x10E-4M; assay type: ADME, Microsome; details: 3-methylcholanthrene-induced rat liver microsomes, read-out: Control; method in brief: as §1
# [11] = target: T2, aryl hydrocarbon hydroxylase (cytochrome P450 1A1); experiment: Effect on Aryl hydrocarbon hydroxylase activity in 3-methylcolanthrene-induced rat liver microsomes at 5.2x10E-5M; assay type: ADME, Microsome; details: 3-methylcholanthrene-induced rat liver microsomes, read-out: Control; method in brief: as §1
# [12] = target: T2, aryl hydrocarbon hydroxylase (cytochrome P450 1A1); experiment: Effect on Aryl hydrocarbon hydroxylase activity in 3-methylcolanthrene-induced rat liver microsomes at 1.2x10E-3M; assay type: ADME, Microsome; details: 3-methylcholanthrene-induced rat liver microsomes, read-out: Control
# Method in brief: (§2)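 Liver microsomes from immature male Wistar rats (100-150 g) given one 3-MC dose (25 mg/kg in corn oil, ip) 3 days before sacrifice, starved 24 h. Incubation: benzo[a]pyrene 357 nmol, MgCl2 3.0 μmol, NADPH 0.50 μmol, 1.2 mg protein, 0.1 M potassium phosphate pH 7.4 (3.0 mL), 6 min, 37 °C. Compound added from 0.07 N HCl or Me2SO-water stock at near-maximal solubility. Fluorescent phenols read ex 396/em 522 nm. Value is % of solvent control, mean of three determinations.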
# [13] = target: T2, aryl hydrocarbon hydroxylase (cytochrome P450 1A1); experiment: Effect on Aryl hydrocarbon hydroxylase activity in 3-methylcolanthrene-induced rat liver microsomes at 1.7x10E-4M; assay type: ADME, Microsome; details: 3-methylcholanthrene-induced rat liver microsomes, read-out: Control; method in brief: as §1
# [14] = target: T2, aryl hydrocarbon hydroxylase (cytochrome P450 1A1); experiment: Effect on Aryl hydrocarbon hydroxylase activity in 3-methylcolanthrene-induced rat liver microsomes at 4.3x10E-4M; assay type: ADME, Microsome; details: 3-methylcholanthrene-induced rat liver microsomes, read-out: Control; method in brief: as §2
# [15] = target: T2, aryl hydrocarbon hydroxylase (cytochrome P450 1A1); experiment: Effect on Aryl hydrocarbon hydroxylase activity in 3-methylcolanthrene-induced rat liver microsomes at 8x10E-4M; assay type: ADME, Microsome; details: 3-methylcholanthrene-induced rat liver microsomes, read-out: Control; method in brief: as §2
# [16] = target: T2, aryl hydrocarbon hydroxylase (cytochrome P450 1A1); experiment: Effect on Aryl hydrocarbon hydroxylase activity in 3-methylcolanthrene-induced rat liver microsomes at 5.9x10E-4M; assay type: ADME, Microsome; details: 3-methylcholanthrene-induced rat liver microsomes, read-out: Control; method in brief: as §1
SMILES,IC50 (Cytochrome P450 2B1 [1]),IC50 [2],logP [3],Kd [7],Kd (Cytochrome P450 2B1 [9]),other results
CCCCCCCCCCCc1nc2ccccc2[nH]1,15 µM,18 µM,6.85,–,–,activity at 50 µM [4]: 103%
CCCCCc1nc2ccccc2[nH]1,50 µM,82 µM,3.85,–,–,activity at 0.00036 M [10]: 89%
CCCC(C(=O)OCCN(CC)CC)(c1ccccc1)c1ccccc1 [PROADIFEN HYDROCHLORIDE],8.2 µM,22 µM,–,–,–,activity at 52 µM [11]: 105%
c1ccc2[nH]cnc2c1 [BENZIMIDAZOLE],980 µM,1100 µM,1.35,3200 µM,110 µM,activity at 0.0012 M [12]: 101%
CCCCCCCc1nc2ccccc2[nH]1,26 µM,24 µM,4.85,–,–,activity at 0.00017 M [13]: 93%
c1ccc(-c2c[nH]cn2)cc1,7.4 µM,33 µM,–,1.7 µM,1.1 µM,activity at 0.00043 M [14]: 83%
Cc1ccc2[nH]cnc2c1,–,–,–,–,62 µM,Kd [5]: 210 µM
Cc1cc2nc[nH]c2cc1C [DIMEDAZOL],180 µM,97 µM,2.35,320 µM,62 µM,activity at 0.0008 M [15]: 69%
CCCc1nc2ccccc2[nH]1,300 µM,480 µM,2.85,–,–,activity at 0.00059 M [16]: 99%

# Continued, in another order:
IC50 (Cytochrome P450 2B1 [1]),IC50 [2],logP [3],SMILES,Kd [7],Kd (Cytochrome P450 2B1 [9]),other results
180 µM,110 µM,3.35,CCc1nc2cc(C)c(C)cc2[nH]1,–,–,–
53 µM,84 µM,–,c1ccc2cc3[nH]cnc3cc2c1,–,–,Kd [5]: 82 µM; Kd (Cytochrome P450 2B1 [6]): 15 µM
370 µM,170 µM,2.85,Cc1nc2cc(C)c(C)cc2[nH]1,28 µM,100 µM,activity at 0.00023 M [8]: 77%
670 µM,630 µM,2.35,CCc1nc2ccccc2[nH]1,–,–,–
1080 µM,670 µM,1.85,Cc1nc2ccccc2[nH]1,510 µM,440 µM,–
